From ChEMBL document CHEMBL1129426, “5-Lipoxygenase inhibitors: synthesis and structure-activity relationships of a series of 1-aryl-2H,4H-tetrahydro-1,2,4-triazin-3-ones” (J Med Chem, 1996)

Legend:
[1] = molecular target: T1, Polyunsaturated fatty acid 5-lipoxygenase (Rattus norvegicus, UniProt P12527); assay: Inhibition of 5-lipoxygenase catalysis in rat basophilic leukemia (RBL) cells by measuring 5-HETE product formation; type: cell-based, RBL-1
T1 sequence (P12527 whole entry): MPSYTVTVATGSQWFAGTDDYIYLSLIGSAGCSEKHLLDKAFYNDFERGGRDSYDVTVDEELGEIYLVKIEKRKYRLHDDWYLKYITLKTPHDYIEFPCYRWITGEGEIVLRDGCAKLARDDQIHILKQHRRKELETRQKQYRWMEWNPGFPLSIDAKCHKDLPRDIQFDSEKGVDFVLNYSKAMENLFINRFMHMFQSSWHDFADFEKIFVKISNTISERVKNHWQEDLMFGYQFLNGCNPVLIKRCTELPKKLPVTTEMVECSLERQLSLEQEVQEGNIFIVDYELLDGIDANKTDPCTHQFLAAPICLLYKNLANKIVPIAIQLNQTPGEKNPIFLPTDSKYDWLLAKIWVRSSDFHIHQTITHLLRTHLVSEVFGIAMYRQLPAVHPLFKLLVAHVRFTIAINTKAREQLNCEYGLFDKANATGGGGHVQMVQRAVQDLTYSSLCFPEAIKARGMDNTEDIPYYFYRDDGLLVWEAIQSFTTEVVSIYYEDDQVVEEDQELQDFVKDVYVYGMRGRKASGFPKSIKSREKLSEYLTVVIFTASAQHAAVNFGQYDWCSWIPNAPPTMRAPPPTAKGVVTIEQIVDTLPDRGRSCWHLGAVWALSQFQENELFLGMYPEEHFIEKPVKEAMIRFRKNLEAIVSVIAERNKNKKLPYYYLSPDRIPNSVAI
Method in brief: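 Crude 20000g supernatant from sonicated rat basophilic leukemia cells used as 5-LO source; 5-HETE product formation measured.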

[2] = molecular target: T2, Polyunsaturated fatty acid 5-lipoxygenase (Homo sapiens, UniProt P09917); assay: In vitro 5-lipoxygenase inhibitory activity against calcium ionophore (A23187) induced LTB4 formation in human whole blood.
T2 sequence (P09917 whole entry): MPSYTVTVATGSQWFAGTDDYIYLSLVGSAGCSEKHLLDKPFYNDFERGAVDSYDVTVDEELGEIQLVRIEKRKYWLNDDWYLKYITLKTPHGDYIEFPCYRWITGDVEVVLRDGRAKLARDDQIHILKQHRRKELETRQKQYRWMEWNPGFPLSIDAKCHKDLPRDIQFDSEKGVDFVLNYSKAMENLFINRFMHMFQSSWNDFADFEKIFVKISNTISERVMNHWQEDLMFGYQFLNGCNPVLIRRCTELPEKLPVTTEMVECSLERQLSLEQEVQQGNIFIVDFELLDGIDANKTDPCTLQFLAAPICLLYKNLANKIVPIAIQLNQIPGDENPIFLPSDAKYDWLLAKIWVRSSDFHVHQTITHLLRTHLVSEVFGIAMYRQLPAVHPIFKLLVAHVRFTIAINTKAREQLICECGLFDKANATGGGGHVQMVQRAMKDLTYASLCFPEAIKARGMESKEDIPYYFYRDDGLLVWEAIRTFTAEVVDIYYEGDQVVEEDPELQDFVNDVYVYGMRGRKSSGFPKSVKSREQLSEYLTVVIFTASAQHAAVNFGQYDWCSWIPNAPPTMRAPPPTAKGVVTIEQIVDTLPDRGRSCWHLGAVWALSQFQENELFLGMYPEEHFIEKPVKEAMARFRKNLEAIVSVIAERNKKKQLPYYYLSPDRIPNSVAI

[3] = Plasma Cmax in rat (PO dose); type: ADME, organism-based; parameters: route oral
Method in brief: (§1)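 Rats dosed by oral gavage at 200 µmol/kg. Tail-vein blood drawn at about 1 h intervals; plasma analysed by HPLC. Mean of data from two animals.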

[4] = Plasma Tmax in rat (PO dose); type: ADME, organism-based; method in brief: as §1
Rattus norvegicus [5] = assay: In vivo inhibition of rat anaphylaxis leukotriene formation from peritoneal fluids, 1 hr after an oral dose of 200 uM/Kg; type: functional
Method in brief: (§2)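 Rats given 200 µmol/kg orally 1 h before antibody-antigen challenge inducing peritoneal leukotriene biosynthesis; LTE4 in peritoneal fluid measured. Mean of eight rats; percent inhibition versus control group mean; significance by one-way ANOVA with Tukey's multiple comparison.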

Rattus norvegicus [6] = assay: In vivo inhibition of rat anaphylaxis LTE4 leukotriene formation from peritoneal fluids, 1 hr after an oral dose of 200 uM/kg; type: functional; method in brief: as §2

SMILES	IC50 [1] [µM]	IC50 [2] [µM]	Cmax [3] [µM]	Tmax [4] [h]	ED50 (Rattus norvegicus [5]) [mg/kg]	Inhibition (Rattus norvegicus [6]) [%]
CC1CN(c2ccccc2)NC(=O)N1O (stereo not given)	6	13	–	–	–	–
CCc1cccc(N2CCNC(=O)N2)c1	–	–	32	1.1	24	–
CN1CCN(c2ccccc2)NC1=O	32	–	–	–	–	–
O=C1NCCN(c2nc3ccccc3s2)N1	32	–	123	2	–	–
O=C1NCCN(c2cccc(F)c2)N1	–	–	108	1	–	38
COCCOCC1CN(c2ccccc2)NC(=O)N1 (stereo not given)	14	24	–	–	–	–
O=C1NCCN(c2cccc(Br)c2)N1	–	–	35	4.2	–	46
O=C1NCCN(c2cc(F)cc(F)c2)N1	8.9	4.6	64	2	–	59
O=C1NCCN(c2cccc(-c3ccncc3)c2)N1	30	–	–	–	–	–
Cc1cccc(N2CCNC(=O)N2)c1	–	2	98	1.1	18	–
CC1CN(c2cccc(F)n2)NC(=O)N1 (stereo not given)	6.6	6	–	–	–	–
O=C1NCCN(c2cccc(-c3cccs3)c2)N1	2.1	8.8	3	1	–	–
CC1CN(c2ccccc2)NC(=O)N1 (stereo not given)	11	5.8	141	2	13	–
O=C1NCCN(c2cccnc2)N1	32	–	–	–	–	–
O=C1NCCN(c2ccncc2)N1	32	–	–	–	–	–
CCN1CCN(c2ccccc2)NC1=O	32	–	–	–	–	–
O=C1NCCN(c2cccc(F)n2)N1	9.1	3	–	–	–	–
Cc1ccc(N2CCNC(=O)N2)cc1	300	–	105	1.1	–	–
CC1CN(c2cccc(Cl)c2)NC(=O)N1O (stereo not given)	–	3.6	–	–	–	–
COc1cccc(N2CCNC(=O)N2)c1	47	–	72	1.2	–	44
O=C1NCCN(c2cccc(-c3ccccn3)c2)N1	30	–	–	–	–	–
O=C1NCCN(c2cccc(-c3ccccn3)n2)N1	6	> 50	–	–	–	–
O=C1NCCN(c2ccnc3cc(Cl)ccc23)N1	32	–	85	4	–	–
CC1CN(c2cccc(Br)c2)NC(=O)N1 (stereo not given)	2.6	5.2	26	7.2	–	54
COc1cccc(N2CCNC(=O)N2)n1	9.5	3.5	101	1	–	26

SMILES	IC50 [1] [µM]	IC50 [2] [µM]	Cmax [3] [µM]	Tmax [4] [h]	ED50 (Rattus norvegicus [5]) [mg/kg]	Inhibition (Rattus norvegicus [6]) [%]
CON1C(=O)NN(c2ccccc2)CC1C (stereo not given)	22	–	–	–	–	–
O=C1NCCN(c2cccc(-c3cccs3)n2)N1	8.2	37	–	–	–	–
CCC1CN(c2ccccc2)NC(=O)N1 (stereo not given)	–	3.8	59	1.2	24	–
CC1CN(c2cccc(Cl)c2)NC(=O)N1 (stereo not given)	2.7	2.7	31	4	–	40
O=C1NCCN(c2cccc(C(F)(F)F)c2)N1	–	–	24	4.1	–	40
CC1CN(c2cccc(Br)n2)NC(=O)N1 (stereo not given)	–	3.1	21	2	–	57
Nc1cccc(N2CCNC(=O)N2)c1	178	–	95	1.1	–	–
O=C1NCCN(c2cccc([N+](=O)[O-])c2)N1	49	–	62	2	–	–
Cc1cccc(N2CC(C)NC(=O)N2)c1 (stereo not given)	1.3	–	44	2.2	–	43
O=C1NCCN(c2cccc(O)c2)N1	32	–	–	–	–	–
COc1cccc(N2CC(C)NC(=O)N2)n1 (stereo not given)	5.5	7.1	85	1	–	–
Cc1cc(C)cc(N2CCNC(=O)N2)c1	–	–	20	4	–	46
O=C1NN(c2ccccc2)CCN1Cc1ccccc1	8.3	–	–	–	–	–
Cc1cccc(N2CC(C)N(O)C(=O)N2)c1 (stereo not given)	8.4	4.8	–	–	–	–
O=C1NCCN(c2ccccn2)N1	–	8.6	184	1	8	–
CC1CN(c2cccc(-c3cccs3)c2)NC(=O)N1 (stereo not given)	2.8	5.5	1	4	–	–
Cc1cccc(N2CC(C)NC(=O)N2)n1 (stereo not given)	3.8	1.7	125	1	–	–
O=C1NCCN(c2cccc(OCc3ccccc3)c2)N1	1.1	0.2	2.5	1	–	14
O=C1NCCN(c2cccc(-c3ccsc3)c2)N1	4.9	5.3	2	1	–	–
CCCCC1CN(c2ccccc2)NC(=O)N1 (stereo not given)	1.5	–	8	1	–	42
O=C1NCCN(c2cnc3ccccc3c2)N1	32	–	58	1	–	–
CSc1cccc(N2CCNC(=O)N2)c1	–	2.2	26	1	–	73
O=C1NCCN(c2nc3ccccc3o2)N1	32	–	–	–	–	–
CC1CN(c2cccc(F)c2)NC(=O)N1 (stereo not given)	6.3	1.8	70.2	7.2	–	60
